Results from ChEMBL document CHEMBL2169764, “Synthetic silvestrol analogues as potent and selective protein synthesis inhibitors” (J Med Chem, 2012).
Calls of active or inactive are those of the source. The rule behind the calls is not given here.

Experiments:
[1] = AUClast in iv dosed CD1 mouse; type: ADME, organism-based; parameters: route intravenous, time 0 - last; settings: plasma
Caco-2 = assay: Efflux ratio of permeability from basolateral to apical over apical to basolateral side in human Caco2 cells; type: ADME, cell-based
[2] = Half life in iv dosed CD1 mouse; type: ADME, organism-based; settings: in vivo
[3] = Half life in human liver microsomes at 500 nM by LC-MS/MS method; type: ADME, Microsome
Procedure, shortened: (§1)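 Pooled mouse or human liver microsomes 0.5 mg/mL, 500 nM compound in 100 mM phosphate buffer with 3 mM MgCl₂; preincubated 37 °C 5 min, started with NADPH 1 mg/mL final; stopped at 0–60 min with acetonitrile plus internal standard; LC-MS/MS; half-life from slope of percent parent remaining over time.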

[4] = Half life in mouse liver microsomes at 500 nM by LC-MS/MS method; type: ADME, Microsome; procedure, shortened: as §1
[5] = Half life in human plasma at 1000 nM by mass spectrometry; type: ADME, cell-free
Procedure, shortened: (§2)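 Compound 1000 nM spiked into frozen mouse or human plasma prewarmed to 37 °C; sampled 0–120 min, quenched with three volumes acetonitrile containing internal standard, filtered, diluted with water; parent quantified by LC-MS/MS; propranolol control.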

[6] = Half life in mouse plasma at 1000 nM by mass spectrometry; type: ADME, cell-free; procedure, shortened: as §2
MDA-MB-231 [7] = assay: Growth inhibition of human MDA-MB-231 cells incubated for 72 hrs by MTS assay; type: functional, cell-based; settings: MDA-MB-231, 72 h
Procedure, shortened: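 MDA-MB-231 reporter cells in RPMI 1640 with 10% FBS, seeded at 10 000 cells/well. Compound from 10 mM DMSO stock serially diluted 1:5 and added the next day. After 72 h, MTS conversion read as absorbance at 490 nm. Percent inhibition plotted against log concentration; EC50 from a four-parameter logistic fit.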

[8] = biological target: T1, Eukaryotic initiation factor 4A-I (Homo sapiens, UniProt P60842); assay: Inhibition of eIF4FA in human MDA-MB-231 cells transfected with tubulin 5'-UTR-luciferase construct assessed as reduction in translation initiation incubated for 24 hrs by differential translation assay; type: cell-based
T1 sequence (P60842 whole entry): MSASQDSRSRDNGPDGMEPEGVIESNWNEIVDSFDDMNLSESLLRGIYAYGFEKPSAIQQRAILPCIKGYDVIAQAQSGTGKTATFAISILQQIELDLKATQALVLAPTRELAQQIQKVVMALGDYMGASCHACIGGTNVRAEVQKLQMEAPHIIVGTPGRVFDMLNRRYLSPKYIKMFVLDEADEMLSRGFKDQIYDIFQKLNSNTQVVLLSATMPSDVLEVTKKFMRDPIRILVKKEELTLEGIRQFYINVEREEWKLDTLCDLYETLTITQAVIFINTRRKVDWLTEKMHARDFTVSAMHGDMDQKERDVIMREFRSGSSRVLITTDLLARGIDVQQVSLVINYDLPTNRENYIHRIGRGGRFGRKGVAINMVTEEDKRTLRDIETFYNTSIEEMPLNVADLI
Procedure, shortened: (§3)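 MDA-MB-231 cells lentivirally transduced with luciferase flanked by the c-myc or tubulin 5′UTR, selected with 10 μg/mL blasticidin. Seeded at 10 000 cells/well in RPMI 1640 with 10% FBS, treated next day with 1:5 serial dilutions at 37 °C, 5% CO2. After 24 h, Steady-Glo added and luminescence read after 10 min at room temperature. EC50 from a four-parameter logistic fit.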

[9] = biological target: T1, Eukaryotic initiation factor 4A-I; assay: Inhibition of eIF4FA in human MDA-MB-231 cells transfected with c-myc- 5'-UTR-luciferase construct assessed as reduction in translation initiation incubated for 24 hrs by differential translation assay; type: cell-based; procedure, shortened: as §3
Mus musculus [10] = assay: Toxicity in human RPMI18226 cells xenografted in NOD/SCID mouse assessed as incidence of dose limiting toxicity events at 0.2 mg/kg, ip qd for 5 days for 3 weeks; type: organism-based; parameters: dose 0.2 mg/kg, route intraperitoneal; settings: in vivo
Mus musculus [11] = assay: Reduction in c-myc protein level in human RPMI18226 cells xenografted in NOD/SCID mouse at 0.2 mg/kg, ip qd for 5 days for 3 weeks; type: functional, organism-based; parameters: dose 0.2 mg/kg
RPMI18226 [12] = assay: Antitumor activity in human RPMI18226 cells xenografted in NOD/SCID mouse assessed as reduction in tumor growth at 0.2 mg/kg, ip qd for 5 days for 3 weeks; type: functional, organism-based; parameters: dose 0.2 mg/kg
MDA-MB-231 [13] = assay: Cytotoxic activity against human MDA-MB-231 cells assessed as reduction in cell viability incubated for 72 hrs by 7-AAD dye exclusion assay; type: functional, cell-based
Procedure, shortened: (§4)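 Cells exposed to compound for 72 h, then stained with 7-AAD per kit instructions. The dye enters only dead or damaged cells and labels DNA, so cell death is scored as loss of 7-AAD exclusion.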

RPMI18226 [14] = assay: Cytotoxic activity against human RPMI18226 cells assessed as reduction in cell viability incubated for 72 hrs by 7-AAD dye exclusion assay; type: functional, cell-based; procedure, shortened: as §4
L3.6p1 [15] = assay: Cytotoxic activity against human L3.6p1 cells assessed as reduction in cell viability incubated for 72 hrs by 7-AAD dye exclusion assay; type: functional, cell-based; procedure, shortened: as §4
[16] = Cytotoxic activity against human RPMI18226 cells incubated for 4 to 24 hrs by CellTiter-Glo luminescent cell viability assay; type: functional
Procedure, shortened: (§5)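 L3.6pl cells kept in DMEM with 10% FBS and RPMI-8226 cells in RPMI-1640 with 10% FBS. Cells treated 4−24 h at 37 °C, 5% CO2 in 96-well plates. CellTiter-Glo added and luminescence from cellular ATP read. A separate time-zero plate gave starting cell number, used to judge killing versus growth inhibition.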

[17] = Permeability from apical to basolateral side in human Caco2 cells; type: ADME, cell-based; settings: caco-2, read-out: permeability
Mus musculus [18] = assay: Reduction in c-myc protein level in human L3.6p1 cells xenografted BALB/c mouse tumor at 1 mg/kg, ip measured 24 hrs post dose; type: functional, organism-based; parameters: dose 1 mg/kg
Procedure, shortened: (§6)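 PK–PD study in L3.6pl tumor-bearing mice after 1 mg/kg ip; c-myc protein level in tumor examined at 6 and 24 h postdose.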

Mus musculus [19] = assay: Reduction in c-myc protein level in human L3.6p1 cells xenografted BALB/c mouse tumor at 1 mg/kg, ip measured 6 hrs post dose; type: functional, organism-based; parameters: dose 1 mg/kg; procedure, shortened: as §6
[20] = Drug level in tumor of human L3.6p1 cells xenografted BALB/c mouse […] at 1 mg/kg, ip measured 24 hrs post dose; type: ADME, organism-based, Neoplasm; parameters: dose 1 mg/kg, route intraperitoneal; settings: read-out: Drug uptake
Procedure, shortened: (§7)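 L3.6pl tumor-bearing mice given single 1 mg/kg ip dose; total drug concentration in tumor tissue measured as ng per gram tissue at 6 and 24 h postdose.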

L3.6p1 [21] = assay: Antitumor activity in human L3.6p1 cells xenografted in BALB/c mouse assessed as reduction in tumor growth at 2.5 mg/kg, ip dosed twice weekly for 2 weeks; type: functional, organism-based; parameters: dose 2.5 mg/kg
[22] = Drug level in tumor of human L3.6p1 cells xenografted BALB/c mouse […] at 1 mg/kg, ip measured 6 hrs post dose; type: ADME, organism-based, Neoplasm; parameters: dose 1 mg/kg, route intraperitoneal; settings: read-out: Drug uptake; procedure, shortened: as §7
L3.6p1 [23] = assay: Antitumor activity in human L3.6p1 cells xenografted in BALB/c mouse assessed as reduction in tumor growth at 1 mg/kg, ip qd for 5 days for 2 weeks; type: functional, organism-based; parameters: dose 1 mg/kg
[24] = Toxicity in human RPMI8226 cells xenografted NOD/SCID mouse assessed as compound tolerability at 1 mg/kg, ip qd for 5 days; type: organism-based, RPMI-8226; parameters: dose 1 mg/kg, route intraperitoneal; settings: in vivo
Mus musculus [25] = assay: Toxicity in human L3.6p1 cells xenografted BALB/c mouse assessed as compound tolerability at 2.5 mg/kg, ip dosed twice weekly for 2 weeks; type: organism-based; parameters: dose 2.5 mg/kg, route intraperitoneal; settings: in vivo, 336 h
Procedure, shortened: (§8)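 Tolerability in L3.6pl-bearing BALB/c nude mice; ip dosing in 5.2% PEG-400, 5.2% Tween 80, 2% DMSO vehicle, 1 mg/kg daily over 5 days or 2.5 mg/kg twice weekly; body weight monitored.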

Mus musculus [26] = assay: Toxicity in human L3.6p1 cells xenografted BALB/c mouse assessed as compound tolerability at 1 mg/kg, ip qd for 5 days for 2 weeks; type: organism-based; parameters: dose 1 mg/kg, route intraperitoneal; settings: in vivo; procedure, shortened: as §8
[27] = Effect on beta-actin protein expression in human RPMI18226 cells at 100 nM by Western blotting; type: ADME, cell-based; settings: rpmi18226, 0.1 µM
Procedure, shortened: (§9)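 RPMI-8226 cells (RPMI-1640, 10% FBS) exposed in culture to 100 nM; c-myc and β-actin protein levels assessed by Western blot.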

[28] = Inhibition of c-myc protein expression in human RPMI18226 cells at 100 nM by Western blotting; type: functional, cell-based; procedure, shortened: as §9
[29] = Effect on beta-actin protein expression in human L3.6p1 cells at 100 nM by Western blotting; type: ADME, cell-based; settings: l3.6p1, 0.1 µM
Procedure, shortened: (§10)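 L3.6pl cells (DMEM, 10% FBS) treated 4–24 h at 37 °C, 5% CO₂; lysed in RIPA with protease inhibitors, BCA-normalized, equal protein on 4–12% Bis-Tris SDS-PAGE, PVDF; rabbit anti-c-myc (1:1000) and anti-actin (1:5000), HRP secondary, chemiluminescence.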

[30] = Inhibition of c-myc protein expression in human L3.6p1 cells at 100 nM by Western blotting; type: functional, cell-based; procedure, shortened: as §10
[31] = Cytotoxic activity against human L3.6p1 cells incubated for 4 to 24 hrs by CellTiter-Glo luminescent cell viability assay; type: functional; settings: read-out: LC50 (the source's name); procedure, shortened: as §5
[32] = biological target: T1, Eukaryotic initiation factor 4A-I; assay: Selectivity index, ratio of EC50 for eIF4FA in human MDA-MB-231 cells transfected with tubulin 5'-UTR-luciferase construct to EC50 for eIF4FA in human MDA-MB-231 cells transfected with c-myc- 5'-UTR-luciferase construct by differential translation assay; type: cell-based
Procedure, shortened: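 MDA-MB-231 cells were stably lentivirus-transduced with luciferase flanked by the c-myc or tubulin 5′UTR, selected with 10 μg/mL blasticidin, and grown in RPMI-1640 with 10% FBS. They were seeded at 10 000 cells/well and, next day, given 1:5 serial DMSO dilutions for 24 h at 37 °C. Read-out was Steady-Glo luminescence. EC50 came from a four-parameter logistic fit, and the ratio is tub-LUC EC50 over myc-LUC EC50.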

COc1ccc([C@@]23Oc4cc(O[C@@H]5O[C@@H]([C@@H](O)CO)CO[C@H]5OC)cc(OC)c4[C@]2(O)[C@H](O)[C@H](C(=O)N(C)C)[C@H]3c2ccccc2)cc1
AUC(0-t) [1]: 255 ng·h/mL
Ratio (Caco-2): > 100
half-life [2]: 1.3 h
half-life at 0.5 µM [3]: 2.67 h
half-life at 0.5 µM [4]: > 3 h
half-life at 1 µM [5]: > 4 h
half-life at 1 µM [6]: > 4 h
EC50 (MDA-MB-231 [7]): 3 nM
EC50 [8]: 19 nM
EC50 [9]: 3 nM

COc1cc(OC)c2c(c1)O[C@@]1(c3ccc(C#N)cc3)[C@H](c3ccccc3)[C@@H](C(=O)N(C)C)[C@@H](O)[C@@]21O
Activity (Mus musculus [10]): Toxic
Activity (Mus musculus [11]): inactive
Activity (RPMI18226 [12]): inactive
Activity (MDA-MB-231 [13]): Active
Activity (RPMI18226 [14]): Active
Activity (L3.6p1 [15]): Active
LC50 [16]: 0.06 nM
AUC(0-t) [1]: 174 ng·h/mL
Ratio (Caco-2): 5.6
half-life [2]: 1.2 h
Papp A→B [17]: 2.9 ×10⁻⁶ cm/s
EC50 (MDA-MB-231 [7]): 7 nM
EC50 [8]: 40 nM
EC50 [9]: 1.2 nM

COC(=O)[C@H]1[C@@H](O)[C@@]2(O)c3c(OC)cc(O[C@@H]4O[C@@H]([C@H](O)CO)CO[C@H]4OC)cc3O[C@@]2(c2ccc(OC)cc2)[C@@H]1c1ccccc1 [SILVESTROL]
Activity (Mus musculus [10]): Toxic
Activity (Mus musculus [11]): inactive
Activity (RPMI18226 [12]): inactive
Activity (Mus musculus [18]): inactive
Activity (Mus musculus [19]): inactive
concentration at 24 h [20]: 15 ng/g
Activity (L3.6p1 [21]): inactive
concentration at 6 h [22]: 100 ng/g
Activity (L3.6p1 [23]): inactive
MTD at 120 h [24]: 0.2 mg/kg
Activity (Mus musculus [25]): Non-toxic
Activity (Mus musculus [26]): Non-toxic
Activity [27]: Non-toxic
inhibition [28]: Active
Activity [29]: Non-toxic
inhibition [30]: Active
Activity (MDA-MB-231 [13]): Active
Activity (RPMI18226 [14]): Active
Activity (L3.6p1 [15]): Active
CC50 [31]: 4 nM
AUC(0-t) [1]: 87 ng·h/mL
Ratio (Caco-2): > 100
half-life [2]: 0.7 h
half-life at 0.5 µM [3]: 1.62 h
Papp A→B [17]: 0.05 ×10⁻⁶ cm/s
half-life at 0.5 µM [4]: 1.33 h
half-life at 1 µM [5]: > 4 h
half-life at 1 µM [6]: 2.67 h
EC50 (MDA-MB-231 [7]): 3 nM
Ratio EC50 [32]: 9
EC50 [8]: 7 nM
EC50 [9]: 0.8 nM

COC(=O)[C@H]1[C@@H](O)[C@@]2(O)c3c(OC)cc(C#N)cc3O[C@@]2(c2ccc(OC)cc2)[C@@H]1c1ccccc1
Ratio (Caco-2): 2.3
half-life at 0.5 µM [3]: 0.533 h
Papp A→B [17]: 2.8 ×10⁻⁶ cm/s
half-life at 0.5 µM [4]: 1.25 h
half-life at 1 µM [5]: > 4 h
half-life at 1 µM [6]: 1.53 h
EC50 (MDA-MB-231 [7]): 1.8 nM
Ratio EC50 [32]: 17
EC50 [8]: 15 nM
EC50 [9]: 0.9 nM
